A short description of data set [1]: Stability in Sprague-Dawley rat liver microsomes assessed as rate constant […] up to 60 mins in presence of NADPH by LC-MS/MS analysis. Format: ADME, Microsome.
The subject of data set [2] is 3T3-L1. The data set can be described thus: Activation of AMPK pathway in adipogenic cocktail-induced mouse 3T3-L1 cells assessed as decrease in ATP level at 1 uM after 24 hrs. Format: cell-based. The settings on record: filed as activator. The method in brief: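 Confluent 3T3-L1 pre-adipocytes exposed to adipogenic cocktail (0.5 mM IBMX, 100 ng/mL dexamethasone, 2 µg/mL insulin) with compound at 0.3 or 1 µM for 24 h. ATP quantified with a commercial luminescent kit and normalized to protein.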

Data set [3] is described as follows: Half life in Sprague-Dawley rat at 5 mg/kg, po up to 24 hrs by LC-MS/MS analysis. Type of data set: ADME, organism-based. The settings on record: in vivo. The essentials: (§1)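 Male SD rats (180–220 g, n = 3) received compound in ethanol/saline (5:95), either intravenously at 2 mg/kg or intragastrically at 5 mg/kg. Plasma was sampled at 0, 0.5, 1, 2, 4, 8, 12 and 24 h. Concentrations were measured by LC-MS/MS, and PK parameters were calculated from the concentration–time data.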

Data set [4] in a line: Half life in Sprague-Dawley rat at 2 mg/kg, iv up to 24 hrs by LC-MS/MS analysis. The settings on record: in vivo.
A short description of data set [5]: AUC(0 to infinity) in Sprague-Dawley rat at 2 mg/kg, iv up to 24 hrs by LC-MS/MS analysis. The following applies: in vivo.
Data set [6] can be described thus: Apparent volume of distribution in Sprague-Dawley rat at 2 mg/kg, iv up to 24 hrs by LC-MS/MS analysis. The settings on record: in vivo, read-out: Vz.
Data set [7] has as its system 3T3-L1. The data set can be described thus: Cytotoxicity against mouse 3T3-L1 cells assessed as change in LDH releasing level at 5 uM after 6 days by LDH releasing assay. Type of data set: cell-based. The settings on record: 3t3-l1, 144 h, time 6 day. The essentials: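 Differentiating 3T3-L1 cells were treated at 5 µM for 6 days. Plates were centrifuged and LDH activity in the supernatant was read at 490 nm. Release was expressed as fold = (treated − blank)/(control − blank), with untreated cells as blank and vehicle-differentiated control set to 1.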

Data set [8] has as its system 3T3-L1. Kind of data set: Lipid lowering activity in mouse 3T3-L1 cells assessed as adipogenic cocktail-induced triglyceride levels at 1 uM after 6 to 9 days by GPO-POD assay relative to control. Format: functional. The following applies: time 6-9 day. The method in brief:
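3T3-L1 cells were differentiated (cocktail on days 0–3, insulin thereafter) with 1 µM compound present during defined windows (days 0–3, 3–6, 6–9, or 0–3/0–6/0–9). TG was measured at day 9 by GPO-POD after Triton X-100 lysis and sonication. TG was normalized to BCA protein and expressed as % of differentiated control.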

Data set [9] has as its system 3T3-L1. The data set can be described thus: Inhibition of mouse 3T3-L1 cells adipocyte differentiation assessed as reduction in adipogenic cocktail-induced ACC protein expression at 0.3 to 1 uM after 6 days by Western blot analysis. The following applies: dose 0.3-1 µM, time 6.0 day. Format: functional, cell-based. The essentials: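 3T3-L1 preadipocytes were differentiated with cocktail for 3 days, then insulin medium for 3 days, with compound (0.3 or 1 µM) present throughout. Cells were harvested on day 6 and proteins measured by Western blot, with densitometry normalized to actin.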
(In general: A western blot detects proteins with antibodies after separation by electrophoresis.)

Data set [10] concerns 3T3-L1. Kind of data set: Activation of AMPK pathway in adipogenic cocktail-induced mouse 3T3-L1 cells with SiRNA-induced AMPKalpha knock down assessed as decrease in C/EBPalpha protein expression at 1 uM after 24 hrs by Western blot analysis. Format: cell-based. The essentials: (§2)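 3T3-L1 cells at 80% density transfected with 50 nM AMPKα siRNA or negative control for 24 h. Once confluent, differentiated with adipogenic cocktail with or without compound. Protein by Western blot normalized to actin. TG measured by GPO-POD kit, normalized to BCA protein, expressed as % of control.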

For data set [11], the system named is 3T3-L1. Kind of data set: Activation of AMPK pathway in adipogenic cocktail-induced mouse 3T3-L1 cells with SiRNA-induced AMPKalpha knock down assessed as decrease in PPARgamma protein expression at 1 uM after 24 hrs by Western blot analysis. Type of data set: cell-based. The essentials: as §2
The nature of data set [12]: Toxicity in ip dosed C57BL/6J mouse administered for every other days for 6 weeks. Type of data set: organism-based. The settings on record: in vivo. The method in brief:
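Male C57BL/6J mice (7–8 weeks) were fed an HFC diet (60% fat, 1% cholesterol) from week 1 and given 20 mg/kg i.p. every other day for 6 weeks from week 9, in saline with 10% ethanol and 10% castor oil, against a vehicle group. At the end, after a 6 h fast under ketamine/xylazine, plasma was taken for auto-analyzer ALT, AST, TBIL, ALB, BUN and creatinine, and tissues were weighed.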

Data set [13] relates to Mus musculus. Kind of data set: Antiobesity activity in high fat diet-induced obese C57BL/6J mouse model assessed as decrease in AUC of GTT at 20 mg/kg, ip administered for every other days for 3 weeks by GTT method. Format: functional, organism-based. The essentials: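 Male C57BL/6J mice on HFC diet dosed i.p. For GTT, after 3 weeks of treatment: 6 h fast, then i.p. glucose 2 g/kg. For ITT, after 6 weeks: 6 h fast, then i.p. insulin 0.4 U/mouse. Tail-vein glucose measured at 0, 15, 30, 60 and 120 min; AUC calculated.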

The nature of data set [14]: MRT(0 to infinity) in Sprague-Dawley rat at 2 mg/kg, iv up to 24 hrs by LC-MS/MS analysis. Format: ADME, organism-based. The following applies: in vivo. The method in brief:
as §1

For data set [15], the system named is Mus musculus. Kind of data set: Antiobesity activity in high fat diet-induced obese C57BL/6J mouse model assessed as AST level at 20 mg/kg, ip administered for every other days for 6 weeks by auto-analyzer method (reference value: 341.6 +/- 23.8 U/L). Type of data set: functional. The essentials:
(§3)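 Male C57BL/6J mice (7–8 weeks) fed HFC diet (60% fat, 1% cholesterol) for up to 14 weeks. From week 9, given 20 mg/kg i.p. every other day for 6 weeks in saline with 10% ethanol and 10% castor oil, or vehicle. Body weight and food intake recorded daily. At end, mice fasted 6 h, anesthetized, and blood collected into EDTA. Plasma chemistry run on an auto-analyzer; insulin by ultra-sensitive ELISA.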

Data set [16] relates to Mus musculus. Kind of data set: Antiobesity activity in high fat diet-induced obese C57BL/6J mouse model assessed as albumin level at 20 mg/kg, ip administered for every other days for 6 weeks by auto-analyzer method (reference value: 38.7 […]). Type of data set: functional. The essentials:
as §3

Data set [17] deals with Mus musculus. Kind of data set: Antiobesity activity in high fat diet-induced obese C57BL/6J mouse model assessed as free fatty acid level at 20 mg/kg, ip administered for every other days for 6 weeks by auto-analyzer method (reference value: 1668.5 +/- 144.6 uM). Format: functional. The essentials: as §3
Data set [18] relates to Mus musculus. The data set can be described thus: Antiobesity activity in high fat diet-induced obese C57BL/6J mouse model assessed as cholesterol level at 20 mg/kg, ip administered for every other days for 6 weeks by auto-analyzer method (reference value: 6.2 +/- 0.3 mM). Type of data set: functional. The essentials:
as §3

In data set [19] the test system is Mus musculus. The data set can be described thus: Antiobesity activity in high fat diet-induced obese C57BL/6J mouse model assessed as insulin level at 20 mg/kg, ip administered for every other days for 6 weeks by ELISA (reference value: 3.5 +/- 0.6 ng/ml). Type of data set: functional. The method in brief:
as §3
(In general: ELISA stands for enzyme-linked immunosorbent assay.)

Data set [20] relates to Mus musculus. Kind of data set: Antiobesity activity in high fat diet-induced obese C57BL/6J mouse model assessed as ratio of LDL cholesterol level to HDL cholesterol level at 20 mg/kg, ip administered for every other days for 6 weeks by auto-analyzer method (reference value: 0.4 +/- 0.13). Format: functional.

The source made the active and inactive calls. The rule behind the calls is not given here.

Take `CN(C)CCCNc1nc(-c2[nH]c3ccccc3c2C=O)nc2ccccc12`: in data set [1], the k el at 1 h is 8.83e-05 s⁻¹. The result with 3T3-L1 [2] was Active. Also, the half-life was 5.1 h in data set [3] and 3.14 h in [4]. Further, the AUC(0-inf) in [5] was determined as 671 ng·h/mL. Moreover, the Vd in data set [6] amounted to 33.8 L/kg.

`COc1ccc2[nH]c(-c3nc(NCCCCN4CCCC4)c4ccccc4n3)c(C=O)c2c1`: the Activity entry in the data set on 3T3-L1 [7] is “Non-Toxic”; in the data set with 3T3-L1 [8], 35.3%; in the data set with Mus musculus [15], 163.7 U/L; with Mus musculus [16], 30.4 g/L; with Mus musculus [17], 694.4 µM; in the data set with Mus musculus [18], 4.7 mM. Further, the Activity in the data set on Mus musculus [19] was 2.2 ng/mL. In addition, the k el at 1 h in data set [1] is 6.17e-05 s⁻¹. The inhibition entry in the data set on 3T3-L1 [9] is “Active”. The outcome in the data set on 3T3-L1 [10] and with 3T3-L1 [11] was inactive. Besides, in data set [12], the LD50 at 1008 h was found to be 500 mg/kg. Also, the result with Mus musculus [13] was Active. In addition, in data set [14], the mean residence time (MRT inf) came to 5.7 h. The same molecule gave a half-life in data set [3] of 4.2 h. Also, the Ratio in the data set on Mus musculus [20] turned out to be 0.25.

As a reminder, the half-life is how long it takes for the measured level to halve. A lower half-life goes with rapid decline. What is called AUC(0-inf) is total exposure, with the tail of the curve extrapolated. A low value points to low exposure. In general, LD50 refers to the dose at which mortality reaches 50%. A high value points to a less toxic substance. The term MRT inf denotes a mean duration of stay, worked out from the concentration-time curve.

The record behind these values is ChEMBL document CHEMBL4732044, “Discovery of a promising agent IQZ23 for the treatment of obesity and related metabolic disorders” (Eur J Med Chem, 2020).
